Data: ChEMBL document CHEMBL1134367, “Solid-phase synthesis and inhibitory effects of some pyrido[1,2-c]pyrimidine derivatives on leukocyte formations and experimental inflammation” (J Med Chem, 2001)

Columns and labels:
[1] = (§1) Inhibition of chemiluminescence generated by hypoxanthine/ xanthine oxidase was determined; settings: concentration not given here
Procedure, shortened: (§2)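 Cell-free superoxide made by the hypoxanthine/xanthine oxidase system, with chemiluminescence recorded.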

[2] = organism: Mus musculus; experiment: PGE-2 level was assayed in RAW 264.7 macrophages after a 20h stimulation with LPS followed by incubation with compound and arachidonic acid for 2 hr; type: functional
Procedure, shortened: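 RAW 264.7 cells first stimulated with LPS for 20 h, then washed and incubated 2 h with compound plus arachidonic acid. PGE₂ measured to assess COX-2 activity in intact cells.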

[3] = organism: Homo sapiens; experiment: Percent inhibition of neutrophils (chemiluminescence) was determined at 10 uM concentration in TPA-induced luminol chemiluminescence assay
[4] = organism: Mus musculus; experiment: PGE-2 levels were assayed in LPS stimulated RAW 264.7 macrophages for 20h in either presence or absence of compound; type: functional
Procedure, shortened: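 Murine RAW 264.7 cells grown in DMEM with 2 mM glutamine, antibiotics and 10% FBS. Cells at 2 × 10⁶/mL exposed to E. coli LPS 1 µg/mL, 37 °C, 20 h, with compound or vehicle. PGE₂ in supernatants by radioimmunoassay. […] Cytotoxicity checked by MTT reduction.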

[5] = as §1; parameters: concentration or dose not given beside the values; settings: concentration not given here; procedure, shortened: as §2
[6] = organism: Mus musculus; experiment: Inhibitory activity against LPS stimulated RAW 264.7 macrophages; type: functional; settings: RAW264.7
Procedure, shortened: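 Murine RAW 264.7 cells grown in DMEM with 2 mM glutamine, antibiotics and 10% FBS. Cells at 2 × 10⁶/mL exposed to E. coli LPS 1 µg/mL, 37 °C, 20 h, with compound or vehicle. PGE₂ in supernatants by radioimmunoassay. Cytotoxicity checked by MTT reduction.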

[7] = tested on: Mus musculus; experiment: PGE-2 levels were assayed in inflamed paw after 5 hr carrageenan paw edema test in mice; type: functional
Procedure, shortened: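 Carrageenan-injected mice (oral compound 1 h prior, Tween 80/saline vehicle) killed by cervical dislocation 5 h after carrageenan. Right hind paws homogenized and PGE₂ measured in homogenates; stomachs handled the same way. Mean ± SEM, n 6-12; ANOVA with Dunnett's t-test.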

[8] = tested on: Mus musculus; experiment: Antiinflammatory activity, assessed by the carrageenan paw edema test in mice; type: functional
Procedure, shortened: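 Mice dosed orally with compound at 20 mg/kg (reference at 10 mg/kg) in Tween 80/saline 1/99 v/v, 1 h before subplantar 3% w/v carrageenan (0.05 mL) in right hind paw. Paw volumes by plethysmometer at 1, 3 and 5 h; edema values at 3 h. Mean ± SEM, n 6-12; ANOVA with Dunnett's t-test.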

[9] = Percentage inhibition of H/XO (chemiluminescence) was determined at 10 uM concentration; procedure, shortened: as §2
[10] = organism: Homo sapiens; experiment: Percent inhibition of neutrophils (chemiluminescence) was determined at 10 uM concentration; type: functional
Procedure, shortened: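 Purified human neutrophils at 2.5 × 10⁶ cells/mL with luminol 40 µM and TPA 1 µM; chemiluminescence recorded. Compounds tested at 10 µM; mean ± SEM.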

| Compound | inhibition [1] [%] | PGE2 Level [2] [ng/mL] | inhibition at 10 µM [3] [%] | PGE2 Level [4] [ng/mL] | inhibition [5] [%] | IC50 [6] [µM] | PGE2 Level [7] [ng/mL] | Edema [8] [µL] | inhibition [9] [%] | inhibition at 10 µM [10] [%] |
| --- | --- | --- | --- | --- | --- | --- | --- | --- | --- | --- |
| [S-]c1nc2ccccc2c2cccc[n+]12 | 51.6 | 10.3 | 53.7 | 16.9 | – | – | – | – | – | – |
| CCOC(=O)c1cc2ccccn2c(=S)n1 | – | 8.2 | 51.8 | 12.8 | 43.3 | 1.7 | 89.7 | 105.2 | – | – |
| CCOC(=O)c1cc2ccccn2/c(=N/c2ccc(Br)cc2)n1 | – | 9.5 | 24.8 | 14.8 | 32.2 | – | 76.9 | 80.8 | – | – |
| CCOC(=O)c1cc2ccccn2c(=O)n1 | – | 10.6 | 29.9 | 16.9 | 26.6 | – | 85.4 | 121.9 | – | – |
| CS(=O)(=O)Nc1ccc([N+](=O)[O-])cc1OC1CCCCC1 [NS-398] | – | 2.1 | – | 3.7 | – | 0.0021 | 53 | 97.2 | – | – |
| CCOC(=O)c1cc2ccccn2/c(=N/c2ccccc2)n1 | – | 11 | – | 10.9 | – | – | 70.6 | 82.2 | 57.1 | 52.3 |
| CCOC(=O)c1cc2ccccn2/c(=N/c2ccc(C)cc2)n1 | – | 13.5 | – | 13.3 | – | 1.7 | 71 | 92.4 | 49.1 | 31.1 |
| CCOC(=O)c1cc2ccccn2/c(=N/c2ccc(Cl)cc2)n1 | – | 10.6 | 38.8 | 8.2 | 31.3 | 0.4 | 83.3 | 102 | – | – |
| CCOC(=O)c1cc2ccccn2/c(=N/c2ccc(F)cc2)n1 | – | 8.9 | 44.4 | 11.8 | 49.6 | 1.5 | 82.5 | 103.9 | – | – |
| CCOC(=O)c1cc2ccccn2/c(=N/c2ccc(OC)cc2)n1 | – | 9.6 | 75.9 | 12 | – | 3.5 | 78.7 | 91.6 | 93.3 | – |
